# Screens (PubChem BioAssay)
# Htt clearance – mutant huntingtin protein clearance | inhibition, % at 1.5 µM | HeLa Exon1htt(103Q)mCFP, aggregate imaging; zero = plate's median compound well | 47,000 compounds, 0.42% hits | AID 853;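 active means inhibition of aggregate fluorescence above about 70%, also judged a hit by eye on the cell image, limit read from the data, passing the limit was not always enough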;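 further: cells exposed to compound for three days before fixation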
# RORA act – RORA (human) activation; P35398; CHO-K1 Gal4-RORA LBD luciferase reporter, luminescence; percent increase over mock-subtracted basal signal; activation, % at 10 µM; 65,000 compounds, 1.5% hits;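 active means activation above the mean of all tested compounds plus 3 SD, cut at about 49% in these data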;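 further: 0% = DMSO-treated RORA cells and 100% = added signal equal to DMSO minus mock-transfected cells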
# Target sequence (P35398 whole entry, looked up, the tested form may be a part): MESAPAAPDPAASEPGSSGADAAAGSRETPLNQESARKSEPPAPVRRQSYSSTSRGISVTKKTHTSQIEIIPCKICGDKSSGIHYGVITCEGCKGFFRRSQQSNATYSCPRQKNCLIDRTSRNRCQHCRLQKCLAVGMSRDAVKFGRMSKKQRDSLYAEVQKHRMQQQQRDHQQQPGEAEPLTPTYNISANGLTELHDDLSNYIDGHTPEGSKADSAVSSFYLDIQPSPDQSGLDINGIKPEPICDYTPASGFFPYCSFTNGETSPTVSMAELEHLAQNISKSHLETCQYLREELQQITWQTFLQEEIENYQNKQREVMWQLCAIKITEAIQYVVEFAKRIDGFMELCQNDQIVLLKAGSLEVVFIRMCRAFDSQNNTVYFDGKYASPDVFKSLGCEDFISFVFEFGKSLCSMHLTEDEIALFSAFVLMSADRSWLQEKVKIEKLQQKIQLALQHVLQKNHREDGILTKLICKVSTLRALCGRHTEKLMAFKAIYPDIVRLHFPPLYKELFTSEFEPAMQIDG
# M1 antagonist – blocks the rat M1 muscarinic receptor response to acetylcholine | B-score at 10 µM | P08482 | 64,000 compounds, 3.4% hits | CHO-M1 cells, Fluo-4 calcium, ACh EC80 antagonist mode; hits give low values;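 active means calcium fluorescence response, raw or row-and-column corrected B-score, differing from the plate sample mean either way at a set confidence level, mostly lower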
# M1 agonist – M1 muscarinic receptor agonism | CHO-M1 cells, Fluo-4 calcium fluorescence, agonist mode; hits give high values | B-score at 10 µM | 64,000 compounds, 3% hits | AID 626;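 active means fluorescence rise, raw or as B-score row- and column-corrected plate score, outside the 99.7% band of its plate's samples, either direction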
# D1 mod – allosteric modulators of human D1 dopamine receptor. P21728. HEK293 D1, CRE-luciferase, dopamine EC30 potentiation; actives deviate in either direction. B-score at 10 µM. 58,000 compounds, 5.9% hits. AID 641;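 active means luminescence count or its row- and column-corrected plate score outside the 99.7% band of the plate's sample wells, on either side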
# SF1 activator – SF-1 (human) activation. Q13285. CHO-K1 Gal4-SF-1 LBD luciferase reporter; % increase over DMSO SF-1-specific signal. activation, % at 10 µM. 65,000 compounds, 1.9% hits. AID 522;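 active means activation above the mean activation of all tested compounds plus 3 SD, cut at about 50% in these data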
#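 Compound – one dose, 10 µM compound, 1% DMSO · Test system – transient Gal4-SF-1 LBD reporter, CHO-K1 · Input – 4,000 cells in each well · Read-out basis – percent activation relative to DMSO median and mock-transfected background · Replicates – single measurement per compound · Technique – steady-glow luciferase luminescence, read after 15 min reagent incubation · Timing – 20 h compound treatment, 37 °C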
# M1 antag confirm – M1 muscarinic receptor (rat) antagonism, confirmed; shares compounds with M1 antagonist; 1,700 compounds, 43% hits; CHO-M1 cells, Fluo-4 calcium, ACh EC80 antagonism; hits give low values; AID 677; calcium response (max-min fluorescence) at 10 µM;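 active means calcium response below the same-plate mean of wells given acetylcholine alone at its 80%-effect dose, minus 3 SD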;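 further: raw fluorescence intensity difference in arbitrary instrument units and not normalized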
# mGluR4 antag – acts on human mGluR4 in M1 antagonist selectivity test; shares compounds with M1 antagonist; CHO-mGluR4 calcium flux, Fluo-4 fluorescence, glutamate EC80; hits give low values; fluorescence response (max-min) at 10 µM; 1,700 compounds, 0.9% hits; AID 678;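 active means fluorescence response below the plate's average for near-maximal glutamate wells, less 3 SD of those wells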;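 further: raw unnormalized fluorescence span taken in the window right after glutamate addition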
# The depositor's hits bear a star; · = no result given. In the library only some 11% were active in any assay of this set; here they are far more common.
SMILES,Htt clearance,RORA act,M1 antagonist,M1 agonist,D1 mod,SF1 activator,M1 antag confirm,mGluR4 antag
Cn1c(=O)c2c(nc(SCCN3CCCCC3)n2Cc2ccc(Cl)cc2)n(C)c1=O,·,-21,-7.8*,-0.88,0.75,4,87*,248
O=C(CCCc1nc(-c2ccc(Cl)cc2)no1)Nc1cccnc1,-45,-17,-2.7*,1.4,-1.3,0,528*,214
CN1CCN(CCC(=O)Nc2ccc(OCc3ccccc3)cc2)CC1,-27,-3,-1.7*,-1.7,-1.9,3,557,258
COC(=O)C1=CN(C2CC2)C=C(C(=O)OC)C1c1ccc(C(=O)OC)cc1,·,-9,-5.9*,-0.58,1.4,17,188*,183
Cc1oc(-c2ccc(Cl)cc2)nc1CN1CCC(C(=O)N2CCN(c3ccccn3)CC2)CC1,·,13,-3.2*,0.48,-0.79,-2,385,236
Cc1cc(N2CCCC2=O)c(N)cc1N,24,3,-0.48,-0.13,-0.79,-12,·,·
CCCc1[nH]nc2c1C1(C(=O)N(C(C)C)c3ccccc31)C(C#N)=C(N)O2 (stereo unspecified),-48,16,-0.22,0.67,2,-11,·,·
Cn1cccc1CNC(=O)Nc1ccccc1,-34,·,·,·,·,·,·,·
Cc1ccc(CN2C(=O)CCC2C(=O)NCCN2CCN(c3cccc(Cl)c3)CC2)cc1 (stereo unspecified),·,1,0.086,-0.15,-0.97,7,·,·
Cc1ccc2nc(N3CCN(C(=O)c4cccs4)CC3)c(C#N)cc2c1,·,-13,-2.3*,1.5,0.8,14,619,210
Cn1c(-c2cccc(Br)c2)cnc1NCc1cccnc1,-19,-12,-6.9*,-0.023,-1.3,-28,40*,166
CCOC(=O)Cc1csc(NC(=O)CCc2ccc(S(=O)(=O)N3CCOCC3)cc2)n1,-26,-29,-3.1*,0.66,-2.8,-6,571,216
O=C(Nc1ccc(Cl)c(Cl)c1)N1CCC(N2CCCCC2)CC1,-11,-3,-2.5*,-0.15,-0.21,-14,407,208
CSC1=NCCN1C(=O)COc1ccccc1,·,24,-0.3,-0.053,1,-13,·,·
COc1ccccc1CNS(=O)(=O)c1cccc(S(=O)(=O)N2CCOCC2)c1,10,-7,-4.7*,1.3,0.16,0,605,209
C=CCc1ccc(OCCCCCN2CCOCC2)c(OC)c1,1,2,-7*,0.7,0.16,-10,102*,227
CC(=O)NCCN=C(C)c1sc2ccccc2c1O,25,39,-0.18,0.03,-0.044,5,·,·
CCN1CCN(c2ncnc3sc(C(=O)Nc4ccccc4F)c(C)c23)CC1,-22,5,-0.84,0.83,·,21,·,·
CCN1CCN(Cc2cc(=O)oc3cc(C)cc(C)c23)CC1,·,-28,-1.2*,-2.1,-1.4,21,461*,253
Oc1ccccc1Oc1ncc(Br)c(N2CCOCC2)n1,56,4,-17*,-0.35,3,-9,16*,258
O=C(CSc1nnc(Cc2ccccc2)o1)Nc1ccc(Br)cn1,-26,-10,-0.11,-0.86,-0.53,12,·,·
CN(C)C(CNC(=O)C1CCCN(C(=O)c2ccc(Cl)cc2)C1)c1ccco1 (stereo unspecified),-6,-9,-3.6*,-0.016,0.092,5,666,267
COc1cccc2cc(C(=O)N3CCC(C)CC3)c(=O)oc12,·,5,0.096,-0.95,0.87,-19,·,·
CC(C)(C)n1ncc2c(=O)n(Cc3ccc(Cl)cc3Cl)cnc21,0,30,-0.12,0.0054,2,8,·,·
Cc1cc(C)n(S(=O)(=O)c2ccc(Cl)c(Cl)c2Cl)n1,·,0,-0.059,0.2,0.16,-3,·,·
SMILES,Htt clearance,RORA act,M1 antagonist,M1 agonist,D1 mod,SF1 activator,M1 antag confirm,mGluR4 antag
CC1(C)CC(=O)C(C=Nc2ccc3cn[nH]c3c2)=C(O)C1,·,-11,-0.16,-1,1.7,24,·,·
Cc1noc(C)c1COC(=O)c1cccnc1SCC(=O)Nc1ccc2c(c1)OCO2,-16,-9,-6.2*,-1.6,2,3,132*,242
Cc1oc(-c2ccccc2F)nc1CN1CCC(C(=O)NCc2ccco2)CC1,33,-18,-3.7*,0.47,-0.3,0,566,219
O=C1C(=C2CCCCC2)SC(=S)N1Cc1ccco1,22,9,-7.3*,-1,0.38,-12,111*,206
O=C(Nc1sc2c(c1C(=O)NC1CCCCC1)CCC2)c1ccco1,·,-10,-0.9,0.33,1,-21,·,·
COc1ccccc1Nc1nc(N)nc(-c2oc3ccccc3c2C)n1,-28,·,·,·,·,·,·,·
Cc1ccc(/C=N/N2CCN(Cc3cccc4ccccc34)CC2)o1,-16,·,·,·,·,·,·,·
O=C(O)c1ccc2c(c1)OCCO2,-10,·,·,·,·,·,·,·
CCc1cc2c3c(c(=O)oc2cc1OC)CCCC3,-12,-20,-1.8*,0.036,0.1,-27,487,202
O=C(Nc1nncs1)C1c2ccccc2Oc2ccccc21,·,-2,-0.51,-0.75,-0.028,4,·,·
O=C(CC1Oc2ccccc2NC1=O)NC1CC1 (stereo unspecified),·,8,-3.9*,0.38,-0.33,-8,552,196
CCOC(=O)c1cc(C)n(-c2c(C)n(C)n(-c3ccccc3)c2=O)c1C,·,-1,-4.5*,-0.0049,-0.28,-10,430*,220
O=C(OCc1nc2ccc(Cl)cc2n1CCO)c1ccc2c(c1)OCO2,27,-8,-0.34,2.3,·,-12,·,·
CCn1c(SCC(=O)NCc2cccs2)nnc1-c1cccs1,36,-9,0.13,0.23,-1.5,17,·,·
CC(C)OCCCNC(=O)CCSc1ccc(Cl)cc1,22,·,·,·,·,·,·,·
Cc1cc(O)c(-c2cc(C(=O)NCc3ccc4c(c3)OCO4)[nH]n2)cc1C,·,7,-0.081,1.4,-0.21,5,·,·
CN(C)c1nc(Oc2ccc(/C=N/O)cc2)nc(N(C)C)n1,·,7,0.83,-2e-05,0.98,21,·,·
Cc1cc(C)n(-c2c(F)c(F)c(CN3CCCCC3)c(F)c2F)n1,·,-1,-2.5*,0.028,·,-16,640,187
CC1(C)CC(=O)C(C=NCC2CCN(C(=O)Nc3ccccc3)CC2)=C(O)C1,·,2,0.15,0.16,0.42,-19,·,·
